One data set has as its system UGT1A9. The conditions noted are these: cited from earlier work.
The test system of data set [1] is HeLa-UGT1A9 cells. The class given is in vitro ADME, human. The note with it: end of experiment. In short, it runs like this:
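After the efflux incubation, cells were washed twice with ice-cold HBSS, collected in HBSS and sonicated for 30 min at 4°C. Lysates were centrifuged at 15,500 rpm for 20 min. Supernatant was mixed with acetonitrile/acetic acid stop solution and glucuronides were quantified by UPLC-DAD. Protein was measured by assay kit against a BSA standard, and concentration was calculated assuming a cell volume of 4 μl/mg protein. n=3.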

A further data set concerns the target T1, BCRP (Homo sapiens, UniProt Q9UNQ0).
T1 sequence (Q9UNQ0 1-655): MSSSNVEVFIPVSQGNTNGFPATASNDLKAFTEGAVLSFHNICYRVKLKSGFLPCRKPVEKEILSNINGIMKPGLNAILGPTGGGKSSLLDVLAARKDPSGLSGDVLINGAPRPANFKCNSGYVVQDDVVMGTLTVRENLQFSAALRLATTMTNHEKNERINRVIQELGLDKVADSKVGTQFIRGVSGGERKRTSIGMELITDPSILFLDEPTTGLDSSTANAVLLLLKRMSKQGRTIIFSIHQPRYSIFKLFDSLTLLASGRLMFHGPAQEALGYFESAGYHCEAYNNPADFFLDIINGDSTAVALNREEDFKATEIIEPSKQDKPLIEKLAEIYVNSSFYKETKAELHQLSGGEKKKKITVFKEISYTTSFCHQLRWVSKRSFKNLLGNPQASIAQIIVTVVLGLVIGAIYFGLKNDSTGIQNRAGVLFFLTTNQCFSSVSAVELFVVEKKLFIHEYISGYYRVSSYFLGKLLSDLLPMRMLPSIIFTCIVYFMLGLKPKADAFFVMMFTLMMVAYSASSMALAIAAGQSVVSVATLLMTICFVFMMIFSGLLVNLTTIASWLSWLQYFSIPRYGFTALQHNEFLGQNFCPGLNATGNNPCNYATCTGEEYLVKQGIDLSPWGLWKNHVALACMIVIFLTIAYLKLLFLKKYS
Kind of data set: BCRP-mediated efflux of flavone glucuronides from HeLa-UGT1A9 cells. The class given is in vitro ADME. The conditions noted are these: for Log(CLint) / Vmax: BCRP-mediated glucuronide efflux, HeLa-UGT1A9 cells; for Km: efflux kinetic parameter Km, HeLa-UGT1A9 cells (Table 2, unit inferred). In short, it runs like this:
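HeLa cells stably expressing UGT1A9 were used 3 days post-seeding and washed twice with 37°C HBSS (pH 7.4). They were loaded at 37°C with a mono- or dihydroxyflavone aglycone in HBSS, diluted from a 100X DMSO/methanol (1:4) stock. Medium was sampled within the linear time range, quenched with acetonitrile/acetic acid and analysed by UPLC-DAD. Rates (pmol/min/mg protein) were fitted against intracellular glucuronide concentration; CLint = Vmax/Km. n=3.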

Data set [2] concerns the target T2, Human BCRP (Arg482) membrane vesicles (Homo sapiens, UniProt Q9UNQ0).
T2 sequence (Q9UNQ0 1-655): T1 sequence (Q9UNQ0 1-655)
Kind of data set: Vesicular transport of HF glucuronides in BCRP-overexpressing membrane vesicles. The class given is in vitro ADME. The note with it: for difference in Km between membrane vesicles and HeLa-UGT1A9 cells: BCRP vesicles vs HeLa-UGT1A9 cells; for Km: efflux kinetic parameter Km, BCRP membrane vesicles (Table 2, unit inferred). Put shortly:
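Inside-out human BCRP (Arg482) membrane vesicles were incubated with glucuronide substrate and 5 mM ATP, or AMP as control, in 10 mM MgCl₂/10 mM Tris-HCl (pH 7.4). The reaction was stopped with cold buffer, followed by rapid filtration through glass-fibre filters and ice-cold washes. Filters were extracted in 50% methanol with sonication, centrifuged and analysed by UPLC. ATP-dependent transport was taken as ATP minus AMP values.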

For data set [3], the system named is HeLa-UGT1A9 cells. Kind of data set: Fraction metabolized. The class given is in vitro ADME, human. The conditions noted are these: six DHFs compared at five loading concentrations (Fig. 8A).
Setting [4] is: UGT1A9-mediated glucuronidation of the aglycone, ref Wu and Hu [37].
Setting [5] is: loading aglycone concentration 1.25 μM.
Where [6] appears, read: loading aglycone concentration 2.5 μM.
Where [7] appears, read: loading aglycone concentration 5 μM.
Where [8] appears, read: loading aglycone concentration 10 μM.
Setting [9] is: loading aglycone concentration 15 μM.
The mark [10] stands for this setting: loading aglycone concentration 20 μM.
Where [11] appears, read: loading aglycone concentration 0.3125 μM.
The mark [12] stands for this setting: loading aglycone concentration 0.625 μM.

Structures are written as SMILES. Like-named read-outs stand apart in the source and are kept apart here.

For orientation: Km means the substrate concentration at which the rate is half of its maximum. `O=c1cc(-c2ccccc2)oc2ccc(O)cc12` [6HF, 6-Hydroxyflavone]: in the data set on UGT1A9 (setting [4]), the Km is 2.27 µM, the “Log(CLint)′” value is on record as 1.53 and the “Vmax′” value is given as 76.1 pmol/mg/min.
A word on the Vmax: it is the top rate of the reaction or transport when substrate is in excess. For the compound `O=C(O)[C@H]1O[C@@H](Oc2cccc3oc(-c4ccccc4)cc(=O)c23)[C@H](O)[C@@H](O)[C@@H]1O` [5HF-G], the “Intracellular Con. of HFs-G or DHFs-3-O-G” value with HeLa-UGT1A9 cells [1] (setting [5]) stood at 31.03 ± 0.44 µM; with HeLa-UGT1A9 cells [1] (setting [6]), 47.98 ± 3.91 µM; with HeLa-UGT1A9 cells [1] (setting [7]) it was 72.86 ± 2.26 µM; in the data set with HeLa-UGT1A9 cells [1] (setting [8]), 94.74 ± 11.70 µM. The “Intracellular Con. of HFs-G” value worked out at 18.32 ± 6.47 µM with HeLa-UGT1A9 cells [1] (setting [9]) and 235.51 ± 14.96 µM with HeLa-UGT1A9 cells [1] (setting [10]). Besides, the “Log(CLint)” value at BCRP was 0.77. For the same compound, the Vmax at BCRP is 283.4 ± 20.0 pmol/mg/min. The Km at BCRP stood at 48.5 µM; in data set [2], 2.9 µM. Also, in data set [2], the “difference in Km between membrane vesicles and HeLa-UGT1A9 cells” value was above 10 fold.
Regarding `O=c1c(O)c(-c2ccccc2)oc2ccccc12` [3HF, 3-Hydroxyflavone], in the data set with UGT1A9 (setting [4]), the Km was 0.3 µM, the “Log(CLint)′” value is on record as 3.84 and the “Vmax′” value was 2100 pmol/mg/min.
Take `O=C(O)[C@H]1O[C@@H](Oc2c(-c3ccccc3)oc3cccc(O)c3c2=O)[C@H](O)[C@@H](O)[C@@H]1O` [3,5DHF-3-O-G]: the figures for the “Intracellular Con. of DHFs-3-O-G” value with HeLa-UGT1A9 cells [1] (setting [11]) and with HeLa-UGT1A9 cells [1] (setting [12]) were 2.28 ± 0.68 µM and 4.82 ± 0.02 µM, respectively. The “Intracellular Con. of HFs-G or DHFs-3-O-G” value was 14.70 ± 2.60 µM in the data set with HeLa-UGT1A9 cells [1] (setting [5]), 53.48 ± 3.45 µM in the data set on HeLa-UGT1A9 cells [1] (setting [6]), 242.98 ± 9.46 µM in the data set on HeLa-UGT1A9 cells [1] (setting [7]) and 416.65 ± 12.34 µM in the data set with HeLa-UGT1A9 cells [1] (setting [8]). Further, at BCRP, the “Log(CLint)” value is reported as 0.72. On BCRP, the Vmax came out at 67.3 ± 6.2 pmol/mg/min.
For `O=c1c(O)c(-c2cccc(O)c2)oc2ccccc12` [3,3′ DHF, 3,3′-Dihydroxyflavone], in the data set on UGT1A9 (setting [4]), the Michaelis-Menten constant (Km) was 0.11 µM, the “Log(CLint)′” value is reported as 4.44 and the “Vmax′” value is reported as 3100 pmol/mg/min.
On to `O=C(O)[C@H]1O[C@@H](Oc2c(-c3ccccc3)oc3ccccc3c2=O)[C@H](O)[C@@H](O)[C@@H]1O` [3HF-G], for which the “Intracellular Con. of HFs-G or DHFs-3-O-G” value stood at 7.14 ± 3.02 µM with HeLa-UGT1A9 cells [1] (setting [5]), 38.56 ± 8.36 µM with HeLa-UGT1A9 cells [1] (setting [6]), 206.98 ± 12.39 µM in the data set with HeLa-UGT1A9 cells [1] (setting [7]) and 335.57 ± 41.55 µM in the data set with HeLa-UGT1A9 cells [1] (setting [8]). The figures for the “Intracellular Con. of HFs-G” value in the data set with HeLa-UGT1A9 cells [1] (setting [9]) and in the data set with HeLa-UGT1A9 cells [1] (setting [10]) were 356.82 ± 94.04 µM and 280.60 ± 28.78 µM, respectively. In addition, the “Log(CLint)” value at BCRP is listed as 1.23. Further, the Vmax at BCRP was 165.6 ± 10.1 pmol/mg/min. For the same compound, the Michaelis constant (Km) was 9.7 µM on BCRP and 29 µM in data set [2]. In data set [2], the “difference in Km between membrane vesicles and HeLa-UGT1A9 cells” value is “approximately 3 fold”.
For the compound `O=c1cc(-c2ccccc2O)oc2ccccc12` [2′HF, 2′-Hydroxyflavone], in the data set on UGT1A9 (setting [4]), the Km is 0.4 µM, the “Log(CLint)′” value is on record as 2.27 and the “Vmax′” value is 74.4 pmol/mg/min.
Regarding `O=C(O)[C@H]1O[C@@H](Oc2c(-c3ccc(O)cc3)oc3ccccc3c2=O)[C@H](O)[C@@H](O)[C@@H]1O` [3,4′DHF-3-O-G], the “Intracellular Con. of DHFs-3-O-G” value in the data set on HeLa-UGT1A9 cells [1] (setting [11]) was 2.67 ± 0.09 µM; in the data set on HeLa-UGT1A9 cells [1] (setting [12]) it was 14.27 ± 2.00 µM. Also, the “Intracellular Con. of HFs-G or DHFs-3-O-G” value came out at 71.15 ± 6.11 µM in the data set with HeLa-UGT1A9 cells [1] (setting [5]), 241.60 ± 26.10 µM in the data set with HeLa-UGT1A9 cells [1] (setting [6]), 645.32 ± 5.81 µM in the data set with HeLa-UGT1A9 cells [1] (setting [7]) and 715.62 ± 31.7 µM in the data set with HeLa-UGT1A9 cells [1] (setting [8]). On BCRP, the “Log(CLint)” value came out at 0.38. In addition, on BCRP, the maximum rate (Vmax) was 86.0 ± 5.4 pmol/mg/min.
Turning to `O=c1cc(-c2ccccc2)oc2cc(O)ccc12` [7HF, 7-Hydroxyflavone], in the data set on UGT1A9 (setting [4]), the Km is 3.59 µM, the “Log(CLint)′” value is 3.13 and the “Vmax′” value was 4895 pmol/mg/min.
For `O=c1cc(-c2cccc(O)c2)oc2ccccc12` [3′HF, 3′-Hydroxyflavone], in the data set on UGT1A9 (setting [4]), the Km was 2.02 µM, the “Log(CLint)′” value is 2.66 and the “Vmax′” value is given as 926 pmol/mg/min.
With `O=c1c(O)c(-c2ccccc2O)oc2ccccc12` [3,2′DHF, 3,2′-Dihydroxyflavone], in the data set on UGT1A9 (setting [4]), the Km was 0.67 µM, the “Log(CLint)′” value is listed as 1.89 and the “Vmax′” value was 52 pmol/mg/min.
Take `O=c1c(O)c(-c2ccccc2)oc2cc(O)ccc12` [3,7DHF(3-OH), 3,7-Dihydroxyflavone]: in the data set on UGT1A9 (setting [4]), the Km was 0.22 µM, the “Log(CLint)′” value is 4.32 and the “Vmax′” value is on record as 4600 pmol/mg/min.
As to `O=c1c(O)c(-c2ccc(O)cc2)oc2ccccc12` [3,4′DHF, 3,4′-Dihydroxyflavone], in the data set with UGT1A9 (setting [4]), the Km is 0.13 µM and the “Vmax′” value is 1800 pmol/mg/min.
As to `O=c1cc(-c2ccccc2)oc2cccc(O)c12` [5HF, 5-Hydroxyflavone], the “Vmax′” value in the data set on UGT1A9 (setting [4]) is listed as 118 pmol/mg/min. In the data set on UGT1A9, the “CLint′(Vmax′/ Km′)” value is 123 µL/min/mg, the Michaelis constant (Km) is 0.96 µM and the “Log(CLint)′” value is listed as 2.09.
As to `O=c1c(O)c(-c2ccccc2)oc2ccc(O)cc12` [3,6DHF, 3,6-Dihydroxyflavone], the fmet entry in the data set on HeLa-UGT1A9 cells [3] is “highest fmet value at all tested concentration”. Further, in the data set on UGT1A9 (setting [4]), the Km is 0.62 µM, the “Log(CLint)′” value is recorded as 4.34 and the “Vmax′” value is listed as 13000 pmol/mg/min.
Take `O=c1cc(-c2ccc(O)cc2)oc2ccccc12` [4′HF, 4′-Hydroxyflavone]: in the data set with UGT1A9 (setting [4]), the Km was 1.46 µM, the “Log(CLint)′” value is 1.83 and the “Vmax′” value is 98.7 pmol/mg/min.
For `O=c1c(O)c(-c2ccccc2)oc2cccc(O)c12` [3,5 DHF, 3,5-Dihydroxyflavone], the fmet entry in the data set with HeLa-UGT1A9 cells [3] is on record as “least sensitive to the rising concentration”. Besides, in the data set with UGT1A9 (setting [4]), the Km was 0.25 µM, the “Log(CLint)′” value is given as 3.88 and the “Vmax′” value is 1900 pmol/mg/min.

These data come from paper PMC4030725 (Molecular pharmaceutics, 2013).
